Measurements reported in ChEMBL document CHEMBL3232764, “Influence of the adamantyl moiety on the activity of biphenylacrylohydroxamic acid-based HDAC inhibitors” (Eur J Med Chem, 2014).
The source made the active and inactive calls. The rule behind the calls is not given here.

What was measured:
Histone deacetylase 4 = Histone deacetylase 4 (Homo sapiens, UniProt P56524); assay: Inhibition of human HDAC4 using fluorogenic tetrapeptide RHKKAc as substrate
[1] = molecular target: T1, Polyamine deacetylase HDAC10 (Homo sapiens, UniProt Q969S8); assay: Inhibition of human HDAC10 using fluorogenic tetrapeptide RHKKAc as substrate
T1 sequence (Q969S8 whole entry): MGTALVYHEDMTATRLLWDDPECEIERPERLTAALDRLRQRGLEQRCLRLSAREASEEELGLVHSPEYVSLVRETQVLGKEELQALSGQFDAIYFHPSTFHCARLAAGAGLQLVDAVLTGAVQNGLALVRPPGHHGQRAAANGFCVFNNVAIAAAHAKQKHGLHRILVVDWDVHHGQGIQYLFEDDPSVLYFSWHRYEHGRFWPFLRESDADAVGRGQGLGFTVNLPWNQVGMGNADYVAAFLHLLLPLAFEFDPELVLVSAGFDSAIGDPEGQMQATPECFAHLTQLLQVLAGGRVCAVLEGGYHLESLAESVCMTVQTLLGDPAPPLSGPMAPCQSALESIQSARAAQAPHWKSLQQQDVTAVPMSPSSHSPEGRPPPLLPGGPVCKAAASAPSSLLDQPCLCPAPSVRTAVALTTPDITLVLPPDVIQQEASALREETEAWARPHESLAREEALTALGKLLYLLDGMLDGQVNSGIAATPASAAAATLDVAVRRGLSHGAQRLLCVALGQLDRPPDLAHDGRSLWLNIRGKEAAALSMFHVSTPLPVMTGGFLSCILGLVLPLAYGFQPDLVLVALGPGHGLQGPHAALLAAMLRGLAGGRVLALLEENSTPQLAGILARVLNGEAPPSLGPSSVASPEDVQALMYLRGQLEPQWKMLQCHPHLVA

[2] = Cell cycle arrest in human IGROV1 cells assessed as accumulation at G2/M phase at IC80 after 24 hrs by propidium iodide staining-based flow cytometry (reference value: 13.21%); assay type: functional; settings: IGROV-1
Method in brief: (§1)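 Cell-cycle distribution in IGROV-1 cells read by flow cytometry of propidium iodide–stained cells.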

cells = assay type: functional, cell-based; settings: Homo sapiens, NCI-H460, 72 h
IGROV-1 [3] = assay: Cell cycle arrest in human IGROV1 cells assessed as accumulation at G1 phase at IC80 after 24 hrs by propidium iodide staining-based flow cytometry (reference value: 49.98%); assay type: functional; method in brief: as §1
IGROV-1 [4] = assay: Antiproliferative activity against human IGROV1 cells assessed as growth inhibition after 72 hrs; assay type: functional, cell-based; settings: IGROV-1, 72 h
Method in brief: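 Log-phase cells seeded in duplicate in 6-well plates; drug added 24 h after seeding. Cells harvested 72 h after drug exposure and counted with a cell counter. IC50 = drug concentration giving 50% reduction in cell number versus untreated control.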

[5] = molecular target: T2, Protein deacetylase HDAC6 (Homo sapiens) (UniProt Q9UBN7); assay: Inhibition of HDAC6 in human IGROV1 cells assessed as increase in tubulin acetylation at IC80 after 4 to 24 hrs by Western blot analysis; assay type: cell-based; settings: IGROV-1
T2 sequence (whole entry): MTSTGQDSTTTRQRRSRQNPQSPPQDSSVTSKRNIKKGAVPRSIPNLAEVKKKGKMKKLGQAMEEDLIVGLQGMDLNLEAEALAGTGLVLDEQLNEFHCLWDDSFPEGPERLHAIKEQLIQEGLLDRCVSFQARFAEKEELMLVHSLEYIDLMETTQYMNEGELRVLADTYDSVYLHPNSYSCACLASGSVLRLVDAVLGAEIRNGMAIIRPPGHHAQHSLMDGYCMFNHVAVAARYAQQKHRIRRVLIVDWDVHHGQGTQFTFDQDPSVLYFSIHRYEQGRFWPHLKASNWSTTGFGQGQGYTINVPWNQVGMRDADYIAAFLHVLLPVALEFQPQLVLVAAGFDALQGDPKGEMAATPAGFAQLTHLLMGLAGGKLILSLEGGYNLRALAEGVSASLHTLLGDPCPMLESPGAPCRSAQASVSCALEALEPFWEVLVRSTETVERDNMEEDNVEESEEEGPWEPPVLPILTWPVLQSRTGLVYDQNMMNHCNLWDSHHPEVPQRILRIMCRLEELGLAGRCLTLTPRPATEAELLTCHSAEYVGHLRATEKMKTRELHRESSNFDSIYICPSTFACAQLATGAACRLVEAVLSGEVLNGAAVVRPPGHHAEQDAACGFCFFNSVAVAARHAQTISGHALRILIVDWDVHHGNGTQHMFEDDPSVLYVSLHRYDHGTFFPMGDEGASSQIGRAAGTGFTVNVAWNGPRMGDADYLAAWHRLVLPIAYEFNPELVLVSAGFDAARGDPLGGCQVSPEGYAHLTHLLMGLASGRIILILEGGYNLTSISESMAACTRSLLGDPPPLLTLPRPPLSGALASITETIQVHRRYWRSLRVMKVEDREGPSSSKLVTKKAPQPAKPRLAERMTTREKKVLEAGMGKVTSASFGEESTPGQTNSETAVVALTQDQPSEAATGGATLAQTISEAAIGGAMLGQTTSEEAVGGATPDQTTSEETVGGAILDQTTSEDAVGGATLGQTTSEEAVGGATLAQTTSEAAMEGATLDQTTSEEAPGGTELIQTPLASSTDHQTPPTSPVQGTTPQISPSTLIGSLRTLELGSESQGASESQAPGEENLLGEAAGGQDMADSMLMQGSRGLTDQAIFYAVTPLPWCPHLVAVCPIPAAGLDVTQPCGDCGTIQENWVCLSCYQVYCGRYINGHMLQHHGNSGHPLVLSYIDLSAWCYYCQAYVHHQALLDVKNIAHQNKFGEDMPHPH
Method in brief: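 Cells treated with various concentrations of HDAC inhibitors, collected, lysed and analysed by Western blotting.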

Histone deacetylase 2 = Histone deacetylase 2 (Homo sapiens, UniProt Q92769); assay type: cell-based, HeLa
Histone deacetylase 2, sequence (Q92769 whole entry): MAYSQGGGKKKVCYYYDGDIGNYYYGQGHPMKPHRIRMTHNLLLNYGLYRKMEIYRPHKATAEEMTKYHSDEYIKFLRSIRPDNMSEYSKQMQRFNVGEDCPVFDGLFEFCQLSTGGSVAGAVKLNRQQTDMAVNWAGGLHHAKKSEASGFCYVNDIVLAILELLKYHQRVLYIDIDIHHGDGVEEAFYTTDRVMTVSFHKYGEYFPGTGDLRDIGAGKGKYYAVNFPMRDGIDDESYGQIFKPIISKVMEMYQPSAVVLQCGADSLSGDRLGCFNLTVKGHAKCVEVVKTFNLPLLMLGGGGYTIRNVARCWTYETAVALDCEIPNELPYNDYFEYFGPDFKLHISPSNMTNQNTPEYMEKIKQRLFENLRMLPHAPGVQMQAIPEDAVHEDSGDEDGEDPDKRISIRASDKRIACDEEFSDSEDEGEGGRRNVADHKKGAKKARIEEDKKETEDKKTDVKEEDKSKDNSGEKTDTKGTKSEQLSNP

IGROV-1 [6] = assay: Cell cycle arrest in human IGROV1 cells assessed as accumulation at S phase at IC80 after 24 hrs by propidium iodide staining-based flow cytometry (reference value: 36.81%); assay type: functional; method in brief: as §1

Histone deacetylase 4, sequence (P56524 whole entry): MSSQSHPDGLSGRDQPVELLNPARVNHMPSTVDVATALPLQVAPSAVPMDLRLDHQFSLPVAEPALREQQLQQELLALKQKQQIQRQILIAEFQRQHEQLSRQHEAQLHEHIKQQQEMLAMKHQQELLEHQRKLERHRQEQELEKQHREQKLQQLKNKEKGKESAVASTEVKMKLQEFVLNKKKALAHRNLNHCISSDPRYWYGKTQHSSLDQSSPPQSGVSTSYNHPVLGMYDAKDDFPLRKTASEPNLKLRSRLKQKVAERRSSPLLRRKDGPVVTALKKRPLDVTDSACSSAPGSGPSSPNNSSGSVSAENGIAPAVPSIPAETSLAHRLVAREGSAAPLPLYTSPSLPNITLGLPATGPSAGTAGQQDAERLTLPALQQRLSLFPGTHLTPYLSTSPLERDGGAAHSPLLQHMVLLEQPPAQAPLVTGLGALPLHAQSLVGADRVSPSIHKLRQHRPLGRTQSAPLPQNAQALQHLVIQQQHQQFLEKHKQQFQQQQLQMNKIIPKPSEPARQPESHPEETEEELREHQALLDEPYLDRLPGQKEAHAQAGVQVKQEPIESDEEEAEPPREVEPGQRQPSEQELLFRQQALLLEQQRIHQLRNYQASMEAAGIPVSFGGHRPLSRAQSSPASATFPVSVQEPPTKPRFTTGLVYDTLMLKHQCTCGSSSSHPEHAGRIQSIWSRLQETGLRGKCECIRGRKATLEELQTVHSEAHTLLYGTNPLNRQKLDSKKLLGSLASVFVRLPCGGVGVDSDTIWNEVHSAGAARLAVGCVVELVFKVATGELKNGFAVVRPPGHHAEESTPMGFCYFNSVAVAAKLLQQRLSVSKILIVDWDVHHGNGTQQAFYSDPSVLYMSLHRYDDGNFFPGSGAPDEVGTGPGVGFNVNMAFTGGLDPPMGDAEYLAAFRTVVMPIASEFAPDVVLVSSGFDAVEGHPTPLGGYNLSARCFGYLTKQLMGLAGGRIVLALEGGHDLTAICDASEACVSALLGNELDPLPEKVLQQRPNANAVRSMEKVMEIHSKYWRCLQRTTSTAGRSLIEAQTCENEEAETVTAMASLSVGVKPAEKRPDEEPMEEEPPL

| SMILES | IC50 (Histone deacetylase 4) [µM] | IC50 [1] [µM] | Activity [2] [%] | IC50 (cells) [µM] | Activity (IGROV-1 [3]) [%] | IC50 (IGROV-1 [4]) [µM] | Activity [5] | IC50 (Histone deacetylase 2) [µM] | Activity (IGROV-1 [6]) [%] |
| --- | --- | --- | --- | --- | --- | --- | --- | --- | --- |
| COc1ccc(-c2ccc(/C=C/C=C/C(=O)NO)cc2)cc1 | > 100 | > 100 |  |  |  |  |  |  |  |
| COc1ccc(-c2ccc(/C=C/C=C/C(=O)NO)cc2)cc1C12CC3CC(CC(C3)C1)C2 | > 100 | > 100 | 7.46 | 1.4 | 70.35 | 1.3 | inactive | > 10 | 22.18 |
